Experimental data collected from several papers.
Each line is one published result; the experiments were not run side by side.

O=C(Nc1cccnn1)N1CCN([C@@H]2CCOc3cc(C(F)(F)F)ccc32)CC1  concentration (male Sprague-Dawley rat, plasma; oral, 1 mg/kg, 1 h): 125 ng/mL
Cc1cc(C)nc(Nc2ncc(C(=O)NCCc3c(C)[nH]c4ccccc34)cn2)c1  half-life (metabolic stability; mouse, liver microsomes; 1 µM): 0.0783 h
N=c1c2c(-c3ccccc3)c(-c3ccccc3)n(Cc3ccccc3)c2ncn1[C@H]1CC[C@H](O)CC1  half-life (metabolic stability; mouse, liver microsomes; 1 µM): > 2 h
Cl.Cl.O=C(CCN1CCCCC1)c1ccc(-c2ccc(C(=O)CCN3CCCCC3)cc2)cc1  half-life (Sprague-Dawley rat, plasma; oral, 100 mg/kg): 8.23 h
C[C@H](Cn1cnc2c(N)ncnc21)OCP(=O)(O)OCCCOCCCCCCCCCCCCC#C[Si](C)(C)C.N  half-life (metabolic stability; CD-1 mouse, liver microsomes; 3 µM, pH 7.4): > 2 h
Cc1ncc(C)n2nc(/C=C/c3nc(N4CCCC4)cc(N4CCOCC4)n3)nc12  concentration (male Fischer 344 rat, plasma; oral, 0.3 mg/kg, 1 h): 50 ng/mL
C[C@H](Cn1cnc2c(N)ncnc21)OCP(=O)(O)OCCCOCCCCCCCCCCCCCC#CC(F)(F)F.N  half-life (metabolic stability; CD-1 mouse, liver microsomes; 3 µM, pH 7.4): > 2 h
N#C[C@@H]1CC(F)(F)CN1C(=O)CNC(=O)c1ccnc2ccc(OCCCN3CCN(C(=O)CN4CCN(CC(=O)[O-])CCN(CC(=O)[O-])CC4)CC3)cc12.[18F-].[Al+3]  tracer uptake (rat, stomach; intravenous, 2 h): 1.05 %ID/g
CC(C)(C)[C@H](NC(=O)[C@H](CCONC(=N)N)NC(=O)Cc1ccc(CNC(=N)N)cc1)C(=O)N[C@@H](CCONC(=N)N)C(=O)NCc1ccc(C(=N)N)cc1  C0 (male Sprague-Dawley rat, plasma; intravenous, 1 mg/kg): 2080 ng/mL
